Laboratory results from PubChem BioAssay.
Calls of active or inactive are those of the source.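 The calls were made as follows, unless noted: active = GFP response above 150% of the DMSO level; inconclusive = fewer than 70 events counted for a yeast strain; inactive = the rest.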

Assays:
[1] = hit retest on RPL19A-GFP reporter strain – cell-based, S. cerevisiae, flow cytometry, cherry picks, mother/daughter gates, confirmation (AID 2270;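 active = GFP response below 50% of the DMSO control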); details: 3 h, at 10 µM, stronger effect = lower value, 100 = same GFP as DMSO wells
[2] = yeast TOR pathway reporter LAP4-GFP change – cell-based, cherry picks, flow cytometry, mother/daughter gates, confirmation (AID 2271;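 active = GFP response above 150% of the DMSO control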;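 also: ratio of sample to DMSO plate mean so 100% equals DMSO level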); details: S. cerevisiae LAP4-GFP strain, 3 h, at 10 µM, stronger effect = higher value, 100 means same as DMSO control
In short: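 System: Alexa 633-stained baker's yeast GFP-fusion strain; quantity: 0.2 OD600 cells; timing: compound exposure 3 h at 30 °C, end-over-end rotation; detection: HT flow cytometry, GFP fluorescence channel; measure: per-gate (all, mother, daughter) GFP response vs DMSO; control set: DMSO-only negative wells, rapamycin 400 ng/mL positive wells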

[3] = TOR pathway reporter MEP2-GFP, retest of hits – S. cerevisiae, flow cytometry GFP, cherry picks, confirmation (AID 2272;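 active = GFP response above 150% of the DMSO control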;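 also: ratio of well signal to plate DMSO mean so 100% equals DMSO level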); details: S. cerevisiae MEP2-GFP strain, 3 h, at 10 µM, stronger effect = higher value
[4] = yeast AGP1-GFP fluorescence change, single-dose – cell-based, flow cytometry, S. cerevisiae, cherry picks, confirmation (AID 2273);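 also: median GFP channel fluorescence over the whole cell population gate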; details: S. cerevisiae AGP1-GFP strain, 3 h, at 10 µM
[5] = TOR pathway CIT2 reporter hit retest – S. cerevisiae, GFP fusion, cherry picks, mother/daughter gates, confirmation (AID 2274); details: S. cerevisiae CIT2-GFP strain, flow cytometry, 3 h, at 10 µM, stronger effect = higher value
[6] = measured here: daughter cell gate
[7] = measured here: mother cell gate
[8] = measured here: daughter cell gate response
[9] = measured here: mother cell gate response

| SMILES | GFP response vs DMSO [1] | GFP response vs DMSO [1, 6] [%] | GFP response vs DMSO [1, 7] [%] | GFP response relative to DMSO [2] | GFP response relative to DMSO [2, 8] [%] | GFP response relative to DMSO [2, 9] [%] | GFP response vs DMSO [3] | GFP response, % of DMSO [4] | GFP response, % of DMSO [5] | GFP response, % of DMSO [5, 6] [%] | GFP response, % of DMSO [5, 7] [%] |
| --- | --- | --- | --- | --- | --- | --- | --- | --- | --- | --- | --- |
| CCCOc1ccc(N2C(=O)CC(SCCN)C2=O)cc1 (stereo not drawn) | 93.5% (inactive) | 92.9 | 94.6 | 101% (inactive) | 102 | 99.3 | 98.3% (inactive) | 92.3% (inactive) | 98.3% (inactive) | 101 | 96.1 |
| O=C(Nc1ccccc1)c1ccccc1O | 96.7% (inactive) | 97.3 | 95.6 | 114% (inactive) | 107 | 114 | 99.3% (inactive) | 97.3% (inactive) | 93.1% (inactive) | 95.8 | 92.6 |
| COC(=O)c1ccc(/C=C/C(=O)c2cccc(OC)c2)cc1 | 104% (inactive) | 102 | 103 | 117% (inactive) | 112 | 116 | 105% (inactive) | 101% (inactive) | 103% (inactive) | 101 | 102 |
| CCc1c(C)c2cc(Cl)c(O)c(CN(C)C)c2oc1=O | 95.1% (inactive) | 95.6 | 94.8 | 95.3% (inactive) | 99 | 93.4 | 106% (inactive) | 93.9% (inactive) | 95.8% (inactive) | 95.8 | 94.9 |
| COC(=O)c1ccc(/C=N/NC(=O)c2cccc(F)c2)cc1 | 99.9% (inactive) | 99.3 | 98.6 | 103% (inactive) | 102 | 101 | 104% (inactive) | 99.3% (inactive) | 99.3% (inactive) | 100 | 99.1 |
| Cc1ccc(C2=NOC(=O)/C2=C\c2ccc(C)o2)cc1 | 101% (inactive) | 89.7 | 90.8 | 230% (active) | 134 | 224 | 110% (inactive) | 97% (inactive) | 87.2% (inactive) | 87.3 | 72.8 |
| O/C=c1\ccc2cccc3nc(C(F)(F)F)nc1c23 | 111% (inactive) | 111 | 110 | 172% (active) | 167 | 178 | 269% (active) | 108% (inactive) | 179% (active) | 171 | 181 |
| CCOC(=O)C(=CNNc1cccc(Cl)c1)C(=O)OCC | 103% (inactive) | 102 | 102 | 131% (inactive) | 125 | 137 | 111% (inactive) | 103% (inactive) | 103% (inactive) | 101 | 104 |
| CC(=O)S[C@@H]1CC2=CC(=O)CC[C@]2(C)[C@H]2CC[C@@]3(C)[C@@H](CC[C@@]34CCC(=O)O4)[C@H]12 | 101% (inactive) | 99.2 | 100 | 97.4% (inactive) | 97.2 | 98.3 | 100% (inactive) | 95.9% (inactive) | 99.1% (inactive) | 96.5 | 98.7 |
| COc1ccc2c(c1)c(C(C)=O)c(C)n2-c1ccccc1OC | 96.5% (inactive) | 97.8 | 95.4 | 101% (inactive) | 99 | 101 | 101% (inactive) | 107% (inactive) | 103% (inactive) | 101 | 103 |
| COC(=O)c1ccc(N2C(=O)CC(Sc3n[nH]c(C)n3)C2=O)cc1 (stereo not drawn) | 101% (inactive) | 103 | 98 | 128% (inactive) | 130 | 131 | 108% (inactive) | 101% (inactive) | 106% (inactive) | 108 | 103 |
| CN1CCc2c(sc3c2C(=O)NC(c2ccc4c(c2)OCO4)N3)C1 (stereo not drawn) | 98.4% (inactive) | 99.8 | 98.5 | 96.5% (inactive) | 95 | 98.5 | 106% (inactive) | 102% (inactive) | 102% (inactive) | 102 | 99.1 |
| CC(C(=O)NCCc1ccc(F)cc1)N1CCN(Cc2ccccc2)CC1 (stereo not drawn) | 96.5% (inactive) | 97 | 96.8 | 98.7% (inactive) | 100 | 101 | 102% (inactive) | 98.5% (inactive) | 95.2% (inactive) | 96.5 | 95.5 |
| Cc1cccc(NC(c2ccc(C)s2)c2ccc3ccc(C)nc3c2O)n1 (stereo not drawn) | 108% (inactive) | 120 | 98.6 | 140% (inactive) | 141 | 134 | 114% (inactive) | 94.9% (inactive) | 109% (inactive) | 121 | 94.4 |
| Cc1ccc(-c2csc(NC(=O)c3cccs3)n2)cc1 | 98.8% (inactive) | 93.9 | 99.6 | 105% (inactive) | 99.1 | 107 | 112% (inactive) | 98% (inactive) | 94.4% (inactive) | 90.2 | 94.4 |
| O=C(/C(=C/c1ccccc1)n1cncn1)c1ccc(Cl)cc1Cl | 96% (inactive) | 92.7 | 93.5 | 149% (inactive) | 125 | 162 | 98.8% (inactive) | 106% (inactive) | 86% (inactive) | 85.7 | 79.8 |
| Cc1[nH]n(-c2ccccc2)c(=O)c1/C=N/Nc1nncc(-c2ccccc2)n1 | 88.1% (inactive) | 85.8 | 88.9 | 149% (inactive) | 137 | 151 | 108% (inactive) | 110% (inactive) | 86% (inactive) | 84.1 | 83.8 |

| SMILES | GFP response vs DMSO [1] | GFP response vs DMSO [1, 6] [%] | GFP response vs DMSO [1, 7] [%] | GFP response relative to DMSO [2] | GFP response relative to DMSO [2, 8] [%] | GFP response relative to DMSO [2, 9] [%] | GFP response vs DMSO [3] | GFP response, % of DMSO [4] | GFP response, % of DMSO [5] | GFP response, % of DMSO [5, 6] [%] | GFP response, % of DMSO [5, 7] [%] |
| --- | --- | --- | --- | --- | --- | --- | --- | --- | --- | --- | --- |
| COc1ccc(-c2[nH]ncc2N=Nc2ccccc2)cc1 | 96.2% (inactive) | 94.3 | 96.6 | 107% (inactive) | 104 | 108 | 94.4% (inactive) | 92.2% (inactive) | 97.2% (inactive) | 98.4 | 93.7 |
| Cc1ccc(Oc2nc(-c3ccccn3)nc3ccccc23)cc1 | 98.2% (inactive) | 94.7 | 97.8 | 110% (inactive) | 107 | 110 | 103% (inactive) | 92.2% (inactive) | 91.5% (inactive) | 92 | 90.7 |
| O=C(NCc1ccccn1)c1cc(-c2ccc(Cl)cc2)oc1C(F)(F)F | 99.5% (inactive) | 98.4 | 99.8 | 103% (inactive) | 106 | 102 | 100% (inactive) | 99.4% (inactive) | 102% (inactive) | 98.1 | 101 |
| CS(=O)(=O)Nc1cccc(C2=NN(S(C)(=O)=O)C(c3ccc4c(c3)OCO4)C2)c1 (stereo not drawn) | 97.2% (inactive) | 98.9 | 98.7 | 99.2% (inactive) | 99.2 | 98.3 | 102% (inactive) | 99.5% (inactive) | 103% (inactive) | 103 | 103 |
| COC(=O)c1ccc(C(=O)NC(=S)Nc2ccc3nc(SC)sc3c2)cc1 | 97.8% (inactive) | 97.6 | 98.3 | 90% (inactive) | 90.4 | 91 | 101% (inactive) | 102% (inactive) | 103% (inactive) | 93.7 | 105 |
| Cc1cc(N2CCCCC2)n2ncc(-c3ccccc3)c2n1 | 97.6% (inactive) | 97.3 | 98.4 | 102% (inactive) | 106 | 102 | 95.7% (inactive) | 95.2% (inactive) | 104% (inactive) | 103 | 103 |
| O=S(=O)(Nc1cccc(-c2ccc(N3CCCCCC3)nn2)c1)c1ccccc1F | 101% (inactive) | 99.3 | 101 | 95.7% (inactive) | 95.9 | 95.2 | 99% (inactive) | 107% (inactive) | 100% (inactive) | 101 | 101 |
| O=C1c2cccc3c(N4CCCCC4)ccc(c23)C(=O)N1CCO | 100% (inactive) | 94.9 | 94.9 | 99.5% (inactive) | 99.1 | 98.4 | 105% (inactive) | 103% (inactive) | 103% (inactive) | 101 | 96.8 |
| CS(=O)(=O)c1nc(-c2cccs2)cc(C(F)(F)F)n1 | 93% (inactive) | 95.2 | 88.6 | 176% (active) | 164 | 180 | 143% (inactive) | 118% (inactive) | 94.4% (inactive) | 99.2 | 89.5 |
| COC(=O)/C(=C/c1c[nH]c2ccccc12)[N+](=O)[O-] | 99.6% (inactive) | 95.1 | 95.1 | 162% (active) | 149 | 164 | 111% (inactive) | 86.9% (inactive) | 89.8% (inactive) | 89.9 | 80.7 |
| COc1cccc(/C=C2\C(=O)N(c3cccc(C)c3)C(=O)c3ccccc32)c1 | 96% (inactive) | 92 | 92.8 | 168% (active) | 145 | 180 | 98.8% (inactive) | 104% (inactive) | 79.7% (inactive) | 84.1 | 71.8 |
| O=C(c1ccccc1)N1CCN(c2ccccc2F)CC1 | 101% (inactive) | 102 | 99.6 | 105% (inactive) | 104 | 96.4 | 103% (inactive) | 99.1% (inactive) | 95.8% (inactive) | 97.6 | 90.4 |
| O=C(O/N=C(\c1ccccc1)c1ccncc1)c1ccccc1Cl | 77% (inactive) | 74.3 | 79.7 | 119% (inactive) | 118 | 123 | 91% (inactive) | 91.8% (inactive) | 68.1% (inactive) | 69.2 | 69.2 |
| O=C(O)CSC1CC(=O)N(c2cccc(Cl)c2)C1=O (stereo not drawn) | 96.7% (inactive) | 97.3 | 94.6 | 104% (inactive) | 101 | 104 | 110% (inactive) | 101% (inactive) | 104% (inactive) | 105 | 104 |
| Oc1c(Br)cc(Br)cc1C=Nc1cccc2ncccc12 | 104% (inactive) | 93.9 | 98.6 | 125% (inactive) | 110 | 126 | 103% (inactive) | 95.7% (inactive) | 97.3% (inactive) | 99.2 | 89.5 |
| CCC(=O)c1ccc(N2CCN(C(=O)c3ccc(Br)cc3)CC2)c(F)c1 | 97.6% (inactive) | 97.6 | 94.4 | 115% (inactive) | 117 | 112 | 101% (inactive) | 96.1% (inactive) | 95.9% (inactive) | 97.4 | 93.2 |
